In ChEMBL document CHEMBL4689842, “EUbOPEN Chemogenomics Library wave 1” (2021):

Test system: HEK-293T
Test: Multiplex assay against HEK293T;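 as to Population Tubulin-Different-Phenotype (%): share of the cells with healthy nuclei that show this phenotype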
Format: toxicity, cell-based
Conditions: human
In short: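 Hoechst33342, BioTracker Green Microtubule Cytoskeleton Dye, MitoTracker Red and Annexin V Alexa Fluor 680 were added to live cells at seeding, and imaging on a CQ1 microscope at 37°C and 5% CO2 followed compound addition. Gating by CellPathfinder machine learning separated cells into Hoechst high-intensity objects or normal cells, then normal cells into healthy, pyknosed or fragmented nuclei, then pyknosed cells into mitotic or apoptotic. Per cents of healthy-nucleus cells are reported for the tubulin, mitochondrial-mass and membrane-permeability phenotypes.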

[1] = 12 h, 1 µM, compound concentration 1 uM, replicate 1
[2] = 12 h, 1 µM, compound concentration 1 uM, replicate 2
[3] = 12 h, 10 µM, compound concentration 10 uM, replicate 1
[4] = 12 h, 10 µM, compound concentration 10 uM, replicate 2
[5] = 24 h, 1 µM, compound concentration 1 uM, replicate 1
[6] = 24 h, 1 µM, compound concentration 1 uM, replicate 2
[7] = 24 h, 10 µM, compound concentration 10 uM, replicate 1
[8] = 24 h, 10 µM, compound concentration 10 uM, replicate 2
[9] = 48 h, 1 µM, compound concentration 1 uM, replicate 1
[10] = 48 h, 1 µM, compound concentration 1 uM, replicate 2
[11] = 48 h, 10 µM, compound concentration 10 uM, replicate 1
[12] = 48 h, 10 µM, compound concentration 10 uM, replicate 2

SMILES: Cl.NC[C@@H]1O[C@H](C23CC4CC(CC(C4)C2)C3)Cc2c1ccc(O)c2O
- Population Apoptotic (%) [1]: 34%
- Population Fragmented Nuclei (%) [1]: 10%
- Population Healthy Nuclei (%) [1]: 49%
- Population Hoechst High Intensity Objects (%) [1]: 11%
- Population Membrane Permeable-Phenotype (%) [1]: 2%
- Population Mitochondria Different-Phenotype (%) [1]: 80%
- Population Mitotic Cells (%) [1]: 65%
- Population Normal (%) [1]: 88%
- Population Pyknosed Nuclei (%) [1]: 40%
- Population Tubulin-Different-Phenotype (%) [1]: 55%
- Total Cell Count [1]: 321
- Population Apoptotic (%) [2]: 7%
- Population Fragmented Nuclei (%) [2]: 3%
- Population Healthy Nuclei (%) [2]: 47%
- Population Hoechst High Intensity Objects (%) [2]: 2%
- Population Membrane Permeable-Phenotype (%) [2]: 8%
- Population Mitochondria Different-Phenotype (%) [2]: 38%
- Population Mitotic Cells (%) [2]: 92%
- Population Normal (%) [2]: 97%
- Population Pyknosed Nuclei (%) [2]: 48%
- Population Tubulin-Different-Phenotype (%) [2]: 47%
- Total Cell Count [2]: 267
- Population Apoptotic (%) [3]: 60%
- Population Fragmented Nuclei (%) [3]: 10%
- Population Healthy Nuclei (%) [3]: 8%
- Population Hoechst High Intensity Objects (%) [3]: 16%
- Population Membrane Permeable-Phenotype (%) [3]: 0%
- Population Mitochondria Different-Phenotype (%) [3]: 94%
- Population Mitotic Cells (%) [3]: 39%
- Population Normal (%) [3]: 83%
- Population Pyknosed Nuclei (%) [3]: 80%
- Population Tubulin-Different-Phenotype (%) [3]: 58%
- Total Cell Count [3]: 245
- Population Apoptotic (%) [4]: 37%
- Population Fragmented Nuclei (%) [4]: 7%
- Population Healthy Nuclei (%) [4]: 6%
- Population Hoechst High Intensity Objects (%) [4]: 11%
- Population Membrane Permeable-Phenotype (%) [4]: 9%
- Population Mitochondria Different-Phenotype (%) [4]: 54%
- Population Mitotic Cells (%) [4]: 62%
- Population Normal (%) [4]: 88%
- Population Pyknosed Nuclei (%) [4]: 86%
- Population Tubulin-Different-Phenotype (%) [4]: 27%
- Total Cell Count [4]: 204
- Population Apoptotic (%) [5]: 34%
- Population Fragmented Nuclei (%) [5]: 10%
- Population Healthy Nuclei (%) [5]: 65%
- Population Hoechst High Intensity Objects (%) [5]: 13%
- Population Membrane Permeable-Phenotype (%) [5]: 0%
- Population Mitochondria Different-Phenotype (%) [5]: 46%
- Population Mitotic Cells (%) [5]: 65%
- Population Normal (%) [5]: 86%
- Population Pyknosed Nuclei (%) [5]: 24%
- Population Tubulin-Different-Phenotype (%) [5]: 43%
- Total Cell Count [5]: 389
- Population Apoptotic (%) [6]: 12%
- Population Fragmented Nuclei (%) [6]: 4%
- Population Healthy Nuclei (%) [6]: 67%
- Population Hoechst High Intensity Objects (%) [6]: 1%
- Population Membrane Permeable-Phenotype (%) [6]: 11%
- Population Mitochondria Different-Phenotype (%) [6]: 20%
- Population Mitotic Cells (%) [6]: 87%
- Population Normal (%) [6]: 98%
- Population Pyknosed Nuclei (%) [6]: 28%
- Population Tubulin-Different-Phenotype (%) [6]: 52%
- Total Cell Count [6]: 310
- Population Apoptotic (%) [7]: 36%
- Population Fragmented Nuclei (%) [7]: 15%
- Population Healthy Nuclei (%) [7]: 10%
- Population Hoechst High Intensity Objects (%) [7]: 13%
- Population Membrane Permeable-Phenotype (%) [7]: 4%
- Population Mitochondria Different-Phenotype (%) [7]: 78%
- Population Mitotic Cells (%) [7]: 63%
- Population Normal (%) [7]: 86%
- Population Pyknosed Nuclei (%) [7]: 73%
- Population Tubulin-Different-Phenotype (%) [7]: 73%
- Total Cell Count [7]: 258
- Population Apoptotic (%) [8]: 39%
- Population Fragmented Nuclei (%) [8]: 9%
- Population Healthy Nuclei (%) [8]: 14%
- Population Hoechst High Intensity Objects (%) [8]: 15%
- Population Membrane Permeable-Phenotype (%) [8]: 32%
- Population Mitochondria Different-Phenotype (%) [8]: 12%
- Population Mitotic Cells (%) [8]: 60%
- Population Normal (%) [8]: 84%
- Population Pyknosed Nuclei (%) [8]: 76%
- Population Tubulin-Different-Phenotype (%) [8]: 76%
- Total Cell Count [8]: 205
- Population Apoptotic (%) [9]: 14%
- Population Fragmented Nuclei (%) [9]: 11%
- Population Healthy Nuclei (%) [9]: 80%
- Population Hoechst High Intensity Objects (%) [9]: 6%
- Population Membrane Permeable-Phenotype (%) [9]: 6%
- Population Mitochondria Different-Phenotype (%) [9]: 5%
- Population Mitotic Cells (%) [9]: 85%
- Population Normal (%) [9]: 93%
- Population Pyknosed Nuclei (%) [9]: 7%
- Population Tubulin-Different-Phenotype (%) [9]: 17%
- Total Cell Count [9]: 773
- Population Apoptotic (%) [10]: 8%
- Population Fragmented Nuclei (%) [10]: 5%
- Population Healthy Nuclei (%) [10]: 83%
- Population Hoechst High Intensity Objects (%) [10]: 1%
- Population Membrane Permeable-Phenotype (%) [10]: 23%
- Population Mitochondria Different-Phenotype (%) [10]: 3%
- Population Mitotic Cells (%) [10]: 92%
- Population Normal (%) [10]: 98%
- Population Pyknosed Nuclei (%) [10]: 11%
- Population Tubulin-Different-Phenotype (%) [10]: 42%
- Total Cell Count [10]: 440
- Population Apoptotic (%) [11]: 23%
- Population Fragmented Nuclei (%) [11]: 21%
- Population Healthy Nuclei (%) [11]: 10%
- Population Hoechst High Intensity Objects (%) [11]: 15%
- Population Membrane Permeable-Phenotype (%) [11]: 38%
- Population Mitochondria Different-Phenotype (%) [11]: 0%
- Population Mitotic Cells (%) [11]: 76%
- Population Normal (%) [11]: 84%
- Population Pyknosed Nuclei (%) [11]: 67%
- Population Tubulin-Different-Phenotype (%) [11]: 46%
- Total Cell Count [11]: 286
- Population Apoptotic (%) [12]: 55%
- Population Fragmented Nuclei (%) [12]: 11%
- Population Healthy Nuclei (%) [12]: 24%
- Population Hoechst High Intensity Objects (%) [12]: 16%
- Population Membrane Permeable-Phenotype (%) [12]: 56%
- Population Mitotic Cells (%) [12]: 44%
- Population Normal (%) [12]: 83%
- Population Pyknosed Nuclei (%) [12]: 63%
- Population Tubulin-Different-Phenotype (%) [12]: 66%
- Total Cell Count [12]: 190

SMILES: Cc1ccc(NC(=O)Nc2cc(C(F)(F)F)ccc2F)cc1Nc1ccc2c(c1)NC(=O)/C2=C\c1ccc[nH]1
- Population Apoptotic (%) [1]: 13%
- Population Fragmented Nuclei (%) [1]: 19%
- Population Healthy Nuclei (%) [1]: 28%
- Population Hoechst High Intensity Objects (%) [1]: 16%
- Population Membrane Permeable-Phenotype (%) [1]: 59%
- Population Mitochondria Different-Phenotype (%) [1]: 0%
- Population Mitotic Cells (%) [1]: 86%
- Population Normal (%) [1]: 83%
- Population Pyknosed Nuclei (%) [1]: 51%
- Population Tubulin-Different-Phenotype (%) [1]: 28%
- Total Cell Count [1]: 644
- Population Apoptotic (%) [2]: 2%
- Population Fragmented Nuclei (%) [2]: 2%
- Population Healthy Nuclei (%) [2]: 83%
- Population Hoechst High Intensity Objects (%) [2]: 2%
- Population Mitotic Cells (%) [2]: 97%
- Population Normal (%) [2]: 97%
- Population Pyknosed Nuclei (%) [2]: 13%
- Population Tubulin-Different-Phenotype (%) [2]: 50%
- Total Cell Count [2]: 1372
- Population Apoptotic (%) [3]: 14%
- Population Fragmented Nuclei (%) [3]: 10%
- Population Healthy Nuclei (%) [3]: 68%
- Population Hoechst High Intensity Objects (%) [3]: 6%
- Population Membrane Permeable-Phenotype (%) [3]: 1%
- Population Mitochondria Different-Phenotype (%) [3]: 3%
- Population Mitotic Cells (%) [3]: 85%
- Population Normal (%) [3]: 93%
- Population Pyknosed Nuclei (%) [3]: 21%
- Population Tubulin-Different-Phenotype (%) [3]: 0%
- Total Cell Count [3]: 577
- Population Apoptotic (%) [4]: 4%
- Population Fragmented Nuclei (%) [4]: 7%
- Population Healthy Nuclei (%) [4]: 87%
- Population Hoechst High Intensity Objects (%) [4]: 2%
- Population Mitochondria Different-Phenotype (%) [4]: 5%
- Population Mitotic Cells (%) [4]: 95%
- Population Normal (%) [4]: 97%
- Population Pyknosed Nuclei (%) [4]: 5%
- Population Tubulin-Different-Phenotype (%) [4]: 2%
- Total Cell Count [4]: 1471
- Population Apoptotic (%) [5]: 15%
- Population Fragmented Nuclei (%) [5]: 20%
- Population Healthy Nuclei (%) [5]: 34%
- Population Hoechst High Intensity Objects (%) [5]: 14%
- Population Membrane Permeable-Phenotype (%) [5]: 47%
- Population Mitochondria Different-Phenotype (%) [5]: 0%
- Population Mitotic Cells (%) [5]: 84%
- Population Normal (%) [5]: 85%
- Population Pyknosed Nuclei (%) [5]: 45%
- Population Tubulin-Different-Phenotype (%) [5]: 33%
- Total Cell Count [5]: 618
- Population Apoptotic (%) [6]: 3%
- Population Fragmented Nuclei (%) [6]: 4%
- Population Healthy Nuclei (%) [6]: 82%
- Population Hoechst High Intensity Objects (%) [6]: 4%
- Population Membrane Permeable-Phenotype (%) [6]: 52%
- Population Mitotic Cells (%) [6]: 96%
- Population Normal (%) [6]: 95%
- Population Pyknosed Nuclei (%) [6]: 13%
- Population Tubulin-Different-Phenotype (%) [6]: 68%
- Total Cell Count [6]: 1297
- Population Apoptotic (%) [7]: 14%
- Population Fragmented Nuclei (%) [7]: 7%
- Population Healthy Nuclei (%) [7]: 82%
- Population Hoechst High Intensity Objects (%) [7]: 2%
- Population Membrane Permeable-Phenotype (%) [7]: 2%
- Population Mitochondria Different-Phenotype (%) [7]: 1%
- Population Mitotic Cells (%) [7]: 85%
- Population Normal (%) [7]: 97%
- Population Pyknosed Nuclei (%) [7]: 10%
- Population Tubulin-Different-Phenotype (%) [7]: 1%
- Total Cell Count [7]: 682
- Population Apoptotic (%) [8]: 0%
- Population Fragmented Nuclei (%) [8]: 18%
- Population Healthy Nuclei (%) [8]: 79%
- Population Hoechst High Intensity Objects (%) [8]: 3%
- Population Membrane Permeable-Phenotype (%) [8]: 3%
- Population Mitochondria Different-Phenotype (%) [8]: 0%
- Population Mitotic Cells (%) [8]: 100%
- Population Normal (%) [8]: 96%
- Population Pyknosed Nuclei (%) [8]: 2%
- Population Tubulin-Different-Phenotype (%) [8]: 2%
- Total Cell Count [8]: 2446
